The structures appear in SMILES notation.

We go through three compounds from PubChem BioAssay AID492968 (Southern Research Specialized Biocontainment Screening …, 2010).

For the experiment, the system named is HEp-2 viability, luminescence (CellTiter-Glo). As to the kind of experiment: HEp-2 cell cytotoxicity, dose response, cytotoxicity control for RSV inhibitor project, CellTiter-Glo luminescence, synthesized compounds, set 3 (AID 492968). An outline of the steps:
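System: HEp-2 cells. Input: 10,595 cells/well. Medium: complete DMEM/F12 medium adjusted to pH 7.5. Compound: 8-point 1:2 series, 0.39–50 µM, 0.5% DMSO. Times: compound exposure of 6 days at 37 °C, 5% CO2. Technique: CellTiter-Glo luminescence. Read-out: CC50 from four-parameter fit of % viability, bounds 0 and 100.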
With `Cc1cc(C)cc(NC(=O)[C@@H]2CCCN2S(=O)(=O)c2cccc3cccnc23)c1`, the cytotoxic concentration (CC50) – broadly, the concentration giving 50% cytotoxicity – is 31.6 µM.

For `Cc1ccccc1NC(=O)[C@@H]1CCCN1S(=O)(=O)c1cccc2cccnc12`, the CC50 is 45 µM.

With `Cc1ccc(NC(=O)[C@@H]2CCCN2S(=O)(=O)c2cccc3cccnc23)cc1`, the CC50 was 27.1 µM.
